Measured values from ChEMBL document CHEMBL1130393, “Antitumor agents. 178. Synthesis and biological evaluation of substituted 2-aryl-1,8-naphthyridin-4(1H)-ones as antitumor agents that inhibit tubulin polymerization” (J Med Chem, 1997).

Tests used:
HL-60 = experiment: In vitro antitumor activity against HL-60(TB) tumor cell lines; type: functional; details: Homo sapiens
Tumor Cell line [1] = experiment: In vitro antitumor activity against NCI 's human tumor cell lines; type: functional; details: read-out: Average log GI50 (converted)
Outline: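 NCI in vitro screen of 60 human tumor cell lines. […] The value is calculated from all cell lines tested.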

MDA-N = experiment: In vitro antitumor activity against MDA-N tumor cell lines; type: functional; details: Homo sapiens
NCI-H460 = experiment: In vitro antitumor activity against NCI-H460 tumor cell lines; type: functional; details: Homo sapiens
OVCAR-3 = experiment: In vitro antitumor activity against OVCAR-3 tumor cell lines; type: functional; details: Homo sapiens
PC-3 = experiment: In vitro antitumor activity against PC-3 tumor cell lines; type: functional; details: Homo sapiens
SF-295 = experiment: In vitro antitumor activity against SF-295 tumor cell lines; type: functional; details: Homo sapiens
SK-MEL-5 = experiment: In vitro antitumor activity against SK-MEL-5 tumor cell lines; type: functional; details: Homo sapiens
U-251 = experiment: In vitro antitumor activity against U-251 tumor cell lines; type: functional; details: Homo sapiens
Tubulin = Tubulin (Bos taurus, UniProt Q6B856+Q862L2+Q862F3); experiment: Inhibition of tubulin polymerization; type: functional
HCT-116 = experiment: In vitro antitumor activity against HCT116 tumor cell lines; type: functional; details: Homo sapiens
MDA-MB-435 = experiment: In vitro antitumor activity against MDA-MB-435 NCI 's human tumor cell lines; type: functional
CAKI-1 = experiment: In vitro antitumor activity against CAKI-1 tumor cell lines; type: functional; details: Homo sapiens
[2] = tested on: Panel breast (Carcinoma cell lines); experiment: log molar concentration required to cause total growth inhibition of breast tumor cell lines; type: functional; details: Homo sapiens, read-out: Log TGI (converted)
Outline: (§1)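 TGI from the NCI 60 human tumor cell line in vitro screen: log of the molar drug concentration causing total growth inhibition, reported for the named cell panel.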

[3] = tested on: Panel CNS (Carcinoma cell lines); experiment: log molar concentration required to cause total growth inhibition of CNS cancer cell lines; type: functional; details: Homo sapiens, read-out: Log TGI (converted); outline: as §1
[4] = tested on: Panel colon (Carcinoma cell lines); experiment: log molar concentration required to cause total growth inhibition of colon tumor cell lines; type: functional; details: Homo sapiens, read-out: Log TGI (converted); outline: as §1
Leukemic tumor cell line = experiment: log molar concentration required to cause total growth inhibition of leukemic tumor cell lines; type: functional; details: Homo sapiens, read-out: Log TGI (converted); outline: as §1
Melanoma tumor cell line = experiment: log molar concentration required to cause total growth inhibition of melanomic tumor cell lines; type: functional; details: Homo sapiens, read-out: Log TGI (converted); outline: as §1
NSCLC = experiment: log molar concentration required to cause total growth inhibition of non-small cell lung tumor cell lines; type: functional; details: Homo sapiens, read-out: Log TGI (converted); outline: as §1
[5] = tested on: Panel prostate (Carcinoma cell lines); experiment: log molar concentration required to cause total growth inhibition of prostate tumor cell lines; type: functional; details: Homo sapiens, read-out: Log TGI (converted); outline: as §1
[6] = tested on: Panel renal (Carcinoma cell lines); experiment: log molar concentration required to cause total growth inhibition of renal tumor cell lines; type: functional; details: Homo sapiens, read-out: Log TGI (converted); outline: as §1
Tubulin (Bos taurus) = Tubulin (Bos taurus) (UniProt Q6B856+Q862L2+Q862F3); experiment: Inhibition of radiolabeled colchicine binding to tubulin; type: protein assay; design: concentration or dose not given beside the values; details: concentration not given here
Outline: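 Measured by DEAE-cellulose filter binding. The 0.1 mL mixture held bovine brain tubulin 1.0 µM, 1.0 M monosodium glutamate (pH 6.6), 1 mM MgCl2, 0.1 mM GTP, 5.0 µM [3H]colchicine, 5% DMSO and inhibitor at 5.0 µM. It was incubated 20 min at 37 °C, filtered through two DEAE-cellulose papers, washed with water and counted by liquid scintillation.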

Tumor Cell line [7] = experiment: log molar concentration required to cause total growth inhibition of NCI 's human tumor cell lines; type: functional; details: read-out: Log TGI (converted)
Outline: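 NCI 60 human tumor cell line in vitro screen. TGI is the log molar concentration giving total growth inhibition, calculated from all cell lines tested.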

[8] = tested on: Panel ovarian (Carcinoma cell lines); experiment: log molar concentration required to cause total growth inhibition of ovarian tumor cell lines; type: functional; details: Homo sapiens, read-out: Log TGI (converted); outline: as §1

Row | Compound | GI50 (HL-60) | GI50 (Tumor Cell line [1]) | GI50 (MDA-N) | GI50 (NCI-H460) | GI50 (OVCAR-3) | GI50 (PC-3) | GI50 (SF-295) | GI50 (SK-MEL-5) | GI50 (U-251) | IC50 (Tubulin) | GI50 (HCT-116) | GI50 (MDA-MB-435) | GI50 (CAKI-1) | inhibition (Tubulin (Bos taurus)) | further results
1 | Cc1cccc(-c2cc(O)c3ccc(C)nc3n2)c1 | 26.9 nM | 97.7 nM | 31.6 nM | 17.8 nM | 490 nM | 138 nM | 60.3 nM | 126 nM | 200 nM | 1900 nM | 120 nM | 32.4 nM | 427 nM |  | 
2 | Cc1cc(C)c2c(O)cc(-c3cccc(F)c3)nc2n1 | 37.1 nM | 85.1 nM | 12.9 nM | 53.7 nM | 18.2 nM | 61.7 nM | 33.1 nM | 37.1 nM | 64.6 nM | 740 nM | < 10 nM | < 10 nM | 35.5 nM | 29% | TGI [2]: 1000 nM; TGI [3]: 9770 nM; TGI [4]: 1170 nM; TGI (Leukemic tumor cell line): 2450 nM; TGI (Melanoma tumor cell line): 13800 nM; TGI (NSCLC): 2510 nM; TGI [5]: 49000 nM; TGI [6]: 49000 nM; TGI (Tumor Cell line [7]): 5620 nM; TGI [8]: 5500 nM
3 | Cc1ccc2c(=O)cc(-c3cccc(F)c3)[nH]c2n1 | 22.4 nM | 42.7 nM | 14.4 nM | 33.1 nM | 19.5 nM | 34.7 nM | 28.8 nM | 22.4 nM | 38 nM | 530 nM | 28.2 nM | 12.3 nM | 45.7 nM | 41% | TGI [2]: 575 nM; TGI [3]: 2240 nM; TGI [4]: 550 nM; TGI (Leukemic tumor cell line): 2750 nM; TGI (Melanoma tumor cell line): 24000 nM; TGI (NSCLC): 5750 nM; TGI [5]: 1580 nM; TGI [6]: 64600 nM; TGI (Tumor Cell line [7]): 4680 nM; TGI [8]: 10200 nM
4 | Cc1cccc(-c2cc(O)c3c(C)ccnc3n2)c1 | 18.2 nM | 57.5 nM | 11 nM | 36.3 nM | 22.4 nM | 33.1 nM | 30.2 nM | 33.9 nM | 53.7 nM | 1800 nM | 46.8 nM | < 10 nM | 53.7 nM |  | 
5 | Cc1ccc2c(O)cc(-c3cccc(Cl)c3)nc2n1 | 28.8 nM | 170 nM | > 100000 nM | 41.7 nM | < 10 nM | > 100000 nM | 22.9 nM | 31.6 nM | 64.6 nM | 890 nM | 25.7 nM | < 10 nM | 41.7 nM | 38% | TGI [2]: 3800 nM; TGI [3]: 1950 nM; TGI [4]: 3090 nM; TGI (Leukemic tumor cell line): > 100000 nM; TGI (Melanoma tumor cell line): 69200 nM; TGI (NSCLC): 24500 nM; TGI [5]: > 100000 nM; TGI [6]: > 100000 nM; TGI (Tumor Cell line [7]): 21400 nM; TGI [8]: 10500 nM
6 | Cc1ccc2c(O)cc(-c3ccc4ccccc4c3)nc2n1 | 1780 nM | 4570 nM | 1950 nM | 3800 nM | 3630 nM | 2630 nM | 3800 nM | 3310 nM | 4570 nM | 5100 nM | 3980 nM | 1580 nM | 5370 nM |  | 
7 | Oc1cc(-c2cccc3ccccc23)nc2ncccc12 | < 10 nM | 35.5 nM | < 10 nM | 38.9 nM | < 10 nM | 17.8 nM | < 10 nM | < 10 nM | 10.2 nM | 1100 nM | < 10 nM | < 10 nM | 15.1 nM |  | 
8 | Oc1cc(-c2ccc3ccccc3c2)nc2ncc(Cl)cc12 | 1780 nM | 5750 nM | 1550 nM | 4070 nM | 2630 nM | 3090 nM | 5500 nM | 2950 nM | 4790 nM | 2500 nM | 3980 nM | 851 nM | 7590 nM |  | 
9 | Cc1cc(C)c2c(O)cc(-c3cccc(Cl)c3)nc2n1 | 74.1 nM | 347 nM | 19.1 nM | 224 nM | 170 nM | 27.5 nM | 47.9 nM | 117 nM | 295 nM | 770 nM | 170 nM | 13.2 nM | 204 nM | 22% | TGI [2]: 1230 nM; TGI [3]: 5010 nM; TGI [4]: 28800 nM; TGI (Leukemic tumor cell line): 81300 nM; TGI (Melanoma tumor cell line): 72400 nM; TGI (NSCLC): > 100000 nM; TGI [5]: 3090 nM; TGI [6]: 58900 nM; TGI (Tumor Cell line [7]): 26300 nM; TGI [8]: 30200 nM
10 | Cc1cnc2nc(-c3ccc4ccccc4c3)cc(O)c2c1 | 141 nM | 741 nM | 132 nM | 398 nM | 355 nM | 407 nM | 550 nM | 363 nM | 468 nM | 2100 nM | 468 nM | 105 nM | 617 nM |  | 
11 | Cc1cc(C)c2c(O)cc(-c3ccc4ccccc4c3)nc2n1 | 3470 nM | 13500 nM | 3240 nM | 13200 nM | 20000 nM | 5500 nM | 14800 nM | 2190 nM | 15800 nM | > 40000 nM | 12600 nM | 2950 nM | 51300 nM |  | 
12 | Oc1cc(-c2ccc3ccccc3c2)nc2ncccc12 | 1820 nM | 8130 nM | 1660 nM | 3800 nM | 8320 nM | 10500 nM | 9120 nM | 3470 nM | 4370 nM | 14000 nM | 3800 nM | 1780 nM | 5620 nM |  | 
13 | Cc1ccnc2nc(-c3cccc4ccccc34)cc(O)c12 | < 10 nM | 35.5 nM | < 10 nM | < 10 nM | < 10 nM | 19.9 nM | 10.7 nM | < 10 nM | < 10 nM | 930 nM | < 10 nM | < 10 nM | 12 nM | 37% | 
14 | Cc1cc(C)c2c(O)cc(-c3cccc4ccccc34)nc2n1 | 245 nM | 1050 nM | 234 nM | 631 nM | 347 nM | 759 nM | 589 nM | 468 nM | 372 nM | 780 nM | 380 nM | 191 nM | 9550 nM | 15% | 
15 | Cc1cnc2nc(-c3cccc4ccccc34)cc(O)c2c1 | < 10 nM | 19.1 nM | < 10 nM | < 10 nM | < 10 nM | < 10 nM | < 10 nM | < 10 nM | < 10 nM | 550 nM | < 10 nM | < 10 nM | < 10 nM | 46% | 
16 | Cc1ccc2c(O)cc(-c3cccc4ccccc34)nc2n1 | < 10 nM | 66.1 nM | < 10 nM | 17.4 nM | < 10 nM | 30.2 nM | 24 nM | 13.8 nM | 15.5 nM | 660 nM | < 10 nM | < 10 nM | 6030 nM | 40% | 
17 | Cc1cccc(-c2cc(O)c3c(C)cc(C)nc3n2)c1 | 12900 nM | 38000 nM | 20900 nM | 44700 nM | 30200 nM | 31600 nM | 64600 nM | 34700 nM | 53700 nM | 2300 nM | 17800 nM | 20000 nM | 56200 nM |  | 
18 | Cc1cccc(-c2cc(O)c3cc(C)cnc3n2)c1 | 174 nM | 646 nM | < 10 nM | 389 nM | 251 nM | 309 nM | 417 nM | 288 nM | 170 nM | 1500 nM | 407 nM | < 10 nM | 437 nM |  | 
19 | Cc1ccnc2nc(-c3ccc4ccccc4c3)cc(O)c12 | 204 nM | 1200 nM | 204 nM | 1050 nM | 1290 nM | 1380 nM | 1480 nM | 437 nM | 646 nM | 1800 nM | 427 nM | 204 nM | 2400 nM |  | 
